How the values were obtained:
Plasmodium falciparum [1] = test: Inhibition of recombinant Plasmodium falciparum falcipain 2 at 10 uM preincubated for 10 mins before addition of Z-Phe-Arg-AMC substrate by fluorescence spectrophotometry
How it was run: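 Soluble recombinant FP-2 (30 nM) preincubated with compound at 10 µM for 10 min at room temperature in 100 mM sodium acetate pH 5.5 with 10 mM DTT. Compound was diluted from DMSO stock. Z-Phe-Arg-AMC was then added (25 µM final), and fluorescence (ex 355/em 460 nm) was followed for 10 min at room temperature. % inhibition = [1 − Ftest/Fcontrol]×100; mean of three independent determinations.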

[2] = Inhibition of recombinant Plasmodium falciparum falcipain 2 incubated with compound for 10 mins before addition of Z-Phe-Arg-AMC substrate by fluorescence spectrophotometry
How it was run: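 FP-2 (30 nM) was preincubated for 10 min at room temperature with a series of fixed compound concentrations (from DMSO stock) in 100 mM sodium acetate pH 5.5, 10 mM DTT. Z-Phe-Arg-AMC was added to 25 µM final and AMC fluorescence (355/460 nm) monitored 10 min. IC50 was determined only for compounds reaching ≥40% inhibition at 10 µM; values are means of three independent determinations.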

Plasmodium falciparum [3] = test: Inhibition of recombinant Plasmodium falciparum falcipain 2 at 2 uM preincubated for 10 mins before addition of Z-Phe-Arg-AMC substrate by fluorescence spectrophotometry

| inhibition (Plasmodium falciparum [1]) | IC50 [2] | inhibition (Plasmodium falciparum [3]) | Compound |
| --- | --- | --- | --- |
| 15% |  |  | CC(=O)NCCNC(=O)Nc1cnc2cc(C)ccn2c1=O |
| 46% | 15 µM |  | O=C(Nc1cnc2ccccn2c1=O)N1CCN(c2ccccn2)CC1 |
|  | 0.02 µM | 92% | CC(C)C[C@H](NC(=O)[C@H]1O[C@@H]1C(=O)O)C(=O)NCCCCN=C(N)N [E-64] |
| 36% |  |  | COc1ccc(N2CCN(C(=O)Nc3cnc4ccc(Cl)cn4c3=O)CC2)cc1 |
| 43% |  |  | COc1ccc(N2CCN(C(=O)Nc3cnc4ccccn4c3=O)CC2)cc1 |
| 18% |  |  | O=C(Nc1cnc2ccccn2c1=O)OCc1ccccn1 |
| 63% | 6 µM |  | COCCNC(=O)Nc1cnc2cc(C)ccn2c1=O |
| 31% |  |  | COCCNC(=O)Nc1cnc2ccccn2c1=O |
| 37% |  |  | Cc1ccn2c(=O)c(NC(=O)N3CCN(c4ccccn4)CC3)cnc2c1 |
| 24% |  |  | O=C(NCc1ccc2c(c1)OCO2)c1cnc2ccc(Cl)cn2c1=O |
| 44% | 14 µM |  | O=C(NCCc1cccs1)Nc1cnc2ccccn2c1=O |
| 68% | 7 µM |  | O=C(NCCN1CCOCC1)Nc1cnc2ccc(Cl)cn2c1=O |
| 23% |  |  | Cc1ccn2c(=O)c(NC(=O)N3CCN(C(c4ccccc4)c4ccccc4)CC3)cnc2c1 |
| 41% | 12 µM |  | O=C(Nc1cnc2ccc(Cl)cn2c1=O)N1CCN(c2ccccn2)CC1 |
| 39% |  |  | O=C(NCc1ccc(Cl)cc1)Nc1cnc2ccccn2c1=O |
| 6% |  |  | Cc1ccn2c(=O)c(C(=O)NCc3ccc(F)cc3)cnc2c1 |
| 12% |  |  | O=C(Nc1cnc2ccccn2c1=O)OCc1ccccc1 |
| 42% | 18 µM |  | Cc1ccn2c(=O)c(NC(=O)OCc3ccccn3)cnc2c1 |
| 45% | 21 µM |  | Cc1ccn2c(=O)c(NC(=O)NCCc3cccs3)cnc2c1 |
| 18% |  |  | COc1ccc(CNC(=O)Nc2cnc3ccccn3c2=O)cc1 |
| 31% |  |  | Cc1ccn2c(=O)c(NC(=O)OCc3ccccc3)cnc2c1 |
| 7% |  |  | O=C(NCc1ccc2c(c1)OCO2)c1cnc2ccccn2c1=O |
| 42% | 23 µM |  | O=C(NCCc1cccs1)Nc1cnc2ccc(Cl)cn2c1=O |
| 27% |  |  | Cc1ccn2c(=O)c(NC(=O)NCCN3CCOCC3)cnc2c1 |
| 25% |  |  | O=C(NCCCN1CCOCC1)Nc1cnc2ccccn2c1=O |
| 46% | 16 µM |  | CC(=O)NCCNC(=O)Nc1cnc2ccccn2c1=O |
| 46% | 19 µM |  | COc1ccc(N2CCN(C(=O)Nc3cnc4cc(C)ccn4c3=O)CC2)cc1 |

Source: ChEMBL document CHEMBL2157912, “Pyrido[1,2-a]pyrimidin-4-ones as antiplasmodial falcipain-2 inhibitors” (Bioorg Med Chem, 2012)
